Source: ChEMBL document CHEMBL2029341, “Synthesis and evaluation of indole-based chalcones as inducers of methuosis, a novel type of nonapoptotic cell death” (J Med Chem, 2012)
pIC50: −log10 of the molar value. Activity calls are given as the source filed them. The calls are words filed in the database; no cut-off is given here.

Columns and labels:
[1] = tested on: U-251; experiment: Induction of methuosis in human U251 cells assessed as induction of cellular vacuolization at 10 uM after 24 to 48 hrs by phase contrast microscopic analysis; format: functional, cell-based
Procedure, shortened: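 U251 glioblastoma cells in DMEM with 10% FBS at 37 °C under 5% CO2. Compound added in DMSO at 10 μM one day after plating; vehicle-only controls. Live cells examined by phase-contrast microscopy at 24 and 48 h for phase-lucent cytoplasmic vacuoles, with cell rounding and detachment taken as methuosis hallmarks.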

[2] = tested on: U-251; experiment: Cytotoxicity against human U251 cells assessed as reduction of cell viability at 10 uM after 48 hrs by MTT assay relative to control
[3] = tested on: U-251; experiment: Cytotoxicity against human U251 cells assessed as colony formation at 10 uM treated for 48 hrs followed by washout measured after 2 weeks relative to control
[4] = tested on: U-251; experiment: Induction of methuosis in human U251 cells assessed as induction of cellular vacuolization at 2.5 to 10 uM after 3 days by phase contrast microscopic analysis; format: functional, cell-based
[5] = tested on: U-251; experiment: Induction of methuosis in human U251 cells assessed as induction of cellular vacuolization at 2.5 after 3 days by phase contrast microscopic analysis; format: functional, cell-based
Procedure, shortened: (§1)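 One day after plating, U251 cells given 2.5 μM or 10 μM final compound or DMSO vehicle; live cells viewed by phase-contrast microscopy on three sequential days, without medium change or compound replenishment, for phase-lucent cytoplasmic vacuoles, rounding and detachment.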

[6] = tested on: U-251; experiment: Induction of methuosis in human U251 cells assessed as induction of cellular vacuolization at 2.5 uM after 1 to 2 days by phase contrast microscopic analysis; format: functional, cell-based; procedure, shortened: as §1
[7] = tested on: U-251; experiment: Cytotoxicity against human U251 cells assessed as inhibition of colony formation at 2 to 10 uM treated for 48 hrs followed by washout measured after 2 weeks relative to control; format: functional, cell-based
Procedure, shortened: (§2)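 U251 cells at 2,500 per 100 mm dish; one day after plating, compound added for 48 h (10 μM, or graded concentrations), then removed and cultures refed every 2 d. Colonies >50 cells counted at two weeks after methanol fixation and crystal violet staining; percent of DMSO control dishes, mean ± S.D. of three dishes.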

[8] = tested on: U-251; experiment: Cytotoxicity against human U251 cells assessed as inhibition of colony formation at 5 to 20 uM treated for 48 hrs followed by washout measured after 2 weeks relative to control; format: functional, cell-based; procedure, shortened: as §2
[9] = tested on: U-251; experiment: Induction of methuosis in human temozolomide-resistant U251 cells assessed as induction of cellular vacuolization at 2.5 to 10 uM after 3 days by phase contrast microscopic analysis; format: functional, cell-based
[10] = tested on: U-251; experiment: Cytotoxicity against human U251 cells after 48 hrs by MTT assay; details: U-251, 48 h
[11] = tested on: U-251; experiment: Cytotoxicity against human U251 cells assessed as reduction of cell growth and viability at 2.5 to 10 uM after 3 days by cell counting
[12] = tested on: U-251; experiment: Cytotoxicity against human temozolomide-resistant U251 cells assessed as reduction of cell viability at 2.5 to 10 uM after 48 hrs by colony formation assay
[13] = tested on: U-251; experiment: Cytotoxicity against human U251 cells assessed as inhibition of colony formation at 10 uM treated for 48 hrs followed by washout measured after 2 weeks relative to control; format: functional; procedure, shortened: as §2

Structure (SMILES)	Activity [1]	Activity [2] [%]	level, % of control at 10 µM [3] [%]	further results
COc1ccc(C(=O)/C=C/c2c[nH]c3ccc(Br)cc23)cc1	inactive	–	–	–
COc1ccc2[nH]cc(/C=C/C(=O)c3cccnc3)c2c1	inactive	90	99	–
O=C(/C=C/c1c[nH]c2ccccc12)c1ccc(Cl)cc1	inactive	–	–	–
O=C(/C=C/c1c[nH]c2ccccc12)c1ccncc1	Active	58	22	–
COc1ccc2[nH]cc(/C=C/C(=O)c3ccncc3)c2c1	Active	58	2	–
Cc1ccc(C(=O)/C=C/c2c[nH]c3ccccc23)cc1	inactive	–	–	–
COC(=O)c1ccc(COc2ccc3[nH]c(C)c(/C=C/C(=O)c4ccncc4)c3c2)cc1	inactive	79	76	–
Cc1[nH]c2ccc(O)cc2c1/C=C/C(=O)c1ccncc1	Active	101	43	–
O=C(/C=C/c1c[nH]c2ccc(OCc3ccccc3)cc12)c1ccncc1	Active	56	8	–
O=C(/C=C/c1c[nH]c2ccccc12)c1cccnc1	inactive	72	71	–
COc1ccc2[nH]cc(/C=C/C(=O)c3cnccn3)c2c1	inactive	88	96	–
Cc1[nH]c2ccc(OCc3ccc(C(=O)O)cc3)cc2c1/C=C/C(=O)c1ccncc1	inactive	79	71	–
O=C(NCCc1c[nH]c2ccc(Cl)cc12)c1cccnc1	inactive	–	–	–
O=C(/C=C/c1c[nH]c2ccc(O)cc12)c1ccncc1	inactive	107	72	–
Oc1cccc(/N=C/c2c[nH]c3ccccc23)c1	inactive	–	–	–
Cc1[nH]c2ccccc2c1/C=C/C(=O)c1ccncc1	Active	24	8	Activity [4]: Active; Activity [5]: inactive; Activity [6]: Active; inhibition [7]: Active; inhibition [8]: Active; Activity [9]: Active; pIC50 [10]: 5.32; inhibition [11]: Active; Activity [12]: Active
Cc1[nH]c2ccc(N=[N+]=[N-])cc2c1/C=C/C(=O)c1ccncc1	–	–	–	inhibition [13]: Active
COc1ccc2c(c1)c(/C=C/C(=O)c1ccncc1)cn2C	Active	73	52	–
O=C(COc1ccccc1)c1c[nH]c2ccccc12	inactive	–	–	–
O=C(/C=C/c1c[nH]c2ccccc12)c1ccccc1	inactive	109	76	–
COc1cc2c(/C=C/C(=O)c3ccncc3)c(C)[nH]c2cc1N=[N+]=[N-]	–	–	–	inhibition [13]: Active
O=C(/C=C/c1c[nH]c2ccccc12)c1ccccn1	inactive	96	53	–
